We go through 3 compounds from ChEMBL document CHEMBL4402570, “Discovery and Optimization of Novel Pyrazolopyrimidines as Potent and Orally Bioavailable Allosteric HIV-1 Integrase Inhibitors” (J Med Chem, 2020).

Data set [1] can be described thus: Cytotoxicity against human MT2 cells measured after 4 days by XTT assay. It is filed as cell-based. Put shortly:
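MT-2 cell viability measured by XTT after 4 days of compound exposure, run in parallel with the antiviral assay; CC50 from n ≥ 2 determinations.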

The nature of data set [2]: Cmax in Sprague-Dawley rat at 1 mg/kg, iv infusion for 10 mins or 5 mg/kg, po administered via gavage by LC-MS/MS analysis. It is filed as ADME, organism-based. To be noted: in vivo. Put shortly:
(§1)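 Rats given iv via implanted venous cannula as 10 min infusion, or oral gavage after overnight fast; vehicle 10% dimethylacetamide/90% PEG400 for both routes. Plasma from venous-port blood, treated with CH3CN containing internal standard, analysed by LC-MS/MS; oral plasma levels followed 24 h after 5 mg/kg. Parameters by noncompartmental analysis of concentration-time data.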

A short description of data set [3]: Half life in Sprague-Dawley rat at 1 mg/kg, iv infusion for 10 mins or 5 mg/kg, po administered via gavage by LC-MS/MS analysis. It is filed as ADME, organism-based. The conditions noted are these: in vivo. Put shortly:
as §1

Data set [4] is described as follows: Stability of the compound in human liver microsomes assessed as parent compound remaining at 0.5 uM measured after 10 mins in presence of NADPH by LC-MS/MS analysis. The format is ADME, Microsome. To be noted: read-out: Stability. The gist of the method:
(§2)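 CYP-mediated turnover: 0.5 μM compound with human or rat liver microsomes (1 mg/mL) in 100 mM sodium phosphate pH 7.4, 6.6 mM MgCl2, 37 °C; started with NADPH, DMSO 0.014%. Samples quenched at 0 and 10 min; parent remaining by LC-MS/MS; duplicate.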
Background: Liver microsomes are vesicles of endoplasmic reticulum, rich in cytochrome P450 enzymes.

Data set [5] is described as follows: Therapeutic index, ratio of CC50 for human MT2 cells to EC50 for HIV1 NL4-3 infected in human MT2 cells. To be noted: read-out: Ratio CC50/EC50. The format is toxicity, cell-based.
Data set [6] can be described thus: Volume of distribution at steady state in Sprague-Dawley rat at 1 mg/kg, iv infusion for 10 mins or 5 mg/kg, po administered via gavage by LC-MS/MS analysis. The format is ADME, organism-based. To be noted: in vivo, read-out: Vdss. The gist of the method:
as §1

The nature of data set [7]: AUC (0 to 24 hrs) in Sprague-Dawley rat at 1 mg/kg, iv infusion for 10 mins or 5 mg/kg, po administered via gavage by LC-MS/MS analysis. It is filed as ADME, organism-based. The conditions noted are these: in vivo. Put shortly: as §1
Data set [8] can be described thus: Stability of the compound in rat liver microsomes assessed as parent compound remaining at 0.5 uM measured after 10 mins in presence of NADPH by LC-MS/MS analysis. It is filed as ADME, Microsome. The conditions noted are these: read-out: Stability. The gist of the method: as §2
The subject of data set [9] is Human immunodeficiency virus 1. In words: Antiviral activity against HIV1 NL4-3 infected in human MT2 cells measured after 3 to 4 days in presence of human serum albumin by luciferase reporter gene assay. It is filed as functional, organism-based. The conditions noted are these: Human immunodeficiency virus 1, NL4-3, MT2.
Data set [10] is described as follows: Clearance in Sprague-Dawley rat at 1 mg/kg, iv infusion for 10 mins or 5 mg/kg, po administered via gavage by LC-MS/MS analysis. It is filed as ADME, organism-based. The conditions noted are these: in vivo. Put shortly:
as §1

The nature of data set [11]: Oral bioavailability in Sprague-Dawley rat at 5 mg/kg administered via gavage by LC-MS/MS analysis. The format is ADME, organism-based. To be noted: in vivo. Put shortly: as §1
The nature of data set [12]: Tmax in Sprague-Dawley rat at 1 mg/kg, iv infusion for 10 mins or 5 mg/kg, po administered via gavage by LC-MS/MS analysis. It is filed as ADME, organism-based. The conditions noted are these: in vivo. Put shortly:
as §1

Data set [13] in a line: Permeability of the compound in pH 7.4 buffer at 100 uM measured after 4 hrs by sandwich-PAMPA. To be noted: read-out: permeability. It is filed as ADME. Put shortly:
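Parallel artificial membrane permeability: compound at 100 μM in donor buffer pH 7.4, permeating to acceptor through artificial membrane over 4 h; donor, acceptor and t0 solutions read by UV plate reader; triplicate.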
On the technique in general: In PAMPA a lipid-coated filter parts donor from acceptor wells.

For data set [14], the system named is Human immunodeficiency virus 1. In words: Antiviral activity against HIV1 NL4-3 infected in human MT2 cells measured after 3 to 4 days by luciferase reporter gene assay. It is filed as functional, organism-based. The conditions noted are these: Human immunodeficiency virus 1, NL4-3, MT2. For orientation: A reporter such as luciferase makes a cellular process visible.

In data set [15] the test system is Human immunodeficiency virus 1. Nature of the data set: Selectivity ratio of EC50 for HIV1 NL4-3 infected in human MT2 cells in presence of human serum albumin to EC50 for HIV1 NL4-3 infected in human MT2 cells in absence of human serum albumin. It is filed as functional.

As to `Cc1nc2cc(-c3cccc(-c4ccccc4F)c3)nn2c(-c2cc(F)c3c(c2C)CCCO3)c1[C@H](OC(C)(C)C)C(=O)O`, the midpoint of cytotoxicity in data set [1], the CC50 at 96 h, lay at 19100 nM. For the same compound, the Cmax (as a rule, the highest concentration seen after dosing) in data set [2] came out at 803 nM. Also, the half-life (usually the time needed for the level to fall by half in the phase considered) in [3] was 2 h. For the same compound, the remaining at 10 min, 0.5 µM in data set [4] is 100%; in data set [8], 89%. In data set [5], the selectivity ratio was 6360. The Vd in [6] is 0.7 L/kg. The AUC(0-t) (commonly the area under the concentration-time curve up to a stated or last time point) in data set [7] was determined as 4.73 µM·h. The EC50 (as a rule, the concentration at which the effect is half-maximal) turned out to be 19 nM in data set [9] and 3 nM in data set [14]. Also, the clearance in [10] was determined as 13 mL/min/kg. In addition, the bioavailability (as a rule, dose-corrected exposure relative to a reference, in per cent) in [11] turned out to be 44%. In addition, the Tmax (usually the time from dosing to the highest level) in data set [12] was 2.7 h. Also, in [13], the Papp at 4 h, 100 µM was 60.8 ×10⁻⁶ cm/s. The “Ratio EC50” value in [15] turned out to be 6.
`Cc1ccccc1-c1cccc(-c2cc3nc(C)c([C@H](OC(C)(C)C)C(=O)O)c(-c4cc(F)c5c(c4C)CCCO5)n3n2)c1`: the cytotoxic concentration (CC50) (as a rule, the concentration giving 50% cytotoxicity) at 96 h in data set [1] came to 28200 nM. In data set [2], this compound had a maximum concentration (Cmax) of 1290 nM. Moreover, the half-life in data set [3] is 4.1 h. The results for the remaining at 10 min, 0.5 µM in [4] and in data set [8] were 95% and 97%, respectively. For the same compound, in data set [5], the selectivity ratio is 4690. The Vd in data set [6] is 0.5 L/kg. Further, the area under the curve AUC(0-t) in [7] was found to be 6.3 µM·h. The EC50 in [9] was determined as 30 nM; in [14], 6 nM. In data set [10], this compound gave a clearance of 7.1 mL/min/kg. In addition, the bioavailability in [11] turned out to be 32%. Besides, the Tmax in data set [12] was 3 h. In addition, the Papp at 4 h, 100 µM in data set [13] amounted to 47.1 ×10⁻⁶ cm/s. For the same compound, in [15], the “Ratio EC50” value stood at 5.
In the case of `COc1ccccc1-c1cccc(-c2cc3nc(C)c([C@H](OC(C)(C)C)C(=O)O)c(-c4cc(F)c5c(c4C)CCCO5)n3n2)c1`, the CC50 at 96 h in [1] amounted to 23500 nM. The concentration in [2] peaked (Cmax) at 1110 nM. This compound had a half-life in data set [3] of 3 h. The remaining at 10 min, 0.5 µM in data set [4] and in [8] was 99% in each case. In addition, in [5], the selectivity ratio amounted to 3920. Further, in [6], the Vd was 1.8 L/kg. In data set [7], this compound gave an AUC(0-t) of 2.99 µM·h. Moreover, the EC50 in data set [9] was 30 nM; in [14], 6 nM. In [10], this compound yielded a clearance of 28 mL/min/kg. Besides, in data set [11], the bioavailability turned out to be 59%. For the same compound, in data set [12], the Tmax was 2.3 h. The Papp at 4 h, 100 µM in data set [13] worked out at 76.5 ×10⁻⁶ cm/s. In [15], the “Ratio EC50” value is listed as 5.
